Screening data (PubChem)
This excerpt belongs to a sample that is enriched for hits.
IDH1 mut inh: blocks human IDH1 R132H reductase activity. inhibition, % at 10 µM. 70,000 compounds, 0.18% hits. diaphorase/resazurin fluorescence, 60 min. O75874; in the data active = inhibition above about 34%; inconclusive = no clear call, values can overlap the other calls; inactive = below about 11%;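 note: 0% = DMSO and 100% = no enzyme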
Target sequence (O75874 whole entry R132H): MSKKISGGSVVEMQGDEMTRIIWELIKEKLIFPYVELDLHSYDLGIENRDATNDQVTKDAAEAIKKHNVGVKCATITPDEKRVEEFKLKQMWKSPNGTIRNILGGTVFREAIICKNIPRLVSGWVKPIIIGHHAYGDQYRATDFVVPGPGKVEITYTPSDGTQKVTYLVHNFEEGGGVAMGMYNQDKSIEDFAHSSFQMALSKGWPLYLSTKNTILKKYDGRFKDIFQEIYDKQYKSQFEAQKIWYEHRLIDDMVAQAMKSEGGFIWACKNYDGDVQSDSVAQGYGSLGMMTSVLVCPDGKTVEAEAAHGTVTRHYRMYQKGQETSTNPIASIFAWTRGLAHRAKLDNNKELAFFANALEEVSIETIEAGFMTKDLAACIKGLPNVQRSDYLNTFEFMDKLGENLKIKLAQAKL
KDM4C inh: KDM4C (human) demethylase inhibition; inhibition, % at 12.5 µM; 96,000 compounds, 0.15% hits; AID 720574; GST-KDM4C 2-372, H3K9me3 peptide, LANCE TR-FRET; Q9H3R0;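 active = mean replicate inhibition above about 25%, with at least 55% of replicates also reaching it, limit read from the data, passing the limit was not always enough; inconclusive = only one of those two conditions met; inactive = neither condition met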
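reagent = H3K9me3 peptide substrate, Fe(II), 2-oxoglutarate | system = GST-tagged GASC-1 (JMJD2C) catalytic fragment, aa 2-372 | amount = enzyme final amount 10 nM | read-out = Fall in 671/618 emission ratio as inhibition | medium = HEPES buffer, pH 7.5, plus ascorbate | schedule = 30 min reaction, 60 min detection, RT | measured by = LANCE TR-FRET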
* = called active by the depositor; ? = inconclusive; · = no result given.

SMILES	IDH1 mut inh	KDM4C inh
C[C@@H]1CN([C@H](C)CO)C(=O)c2cc(NC(=O)Cc3ccccc3)ccc2O[C@H]1CN(C)Cc1ccc(Cl)c(Cl)c1	3.6	-0.8
N#C[C@H]1[C@@H](c2ccccc2-c2ccccc2)[C@@H](CO)N1C(=O)NC1CCCC1	·	2.9
C[C@H](CO)N1C[C@H](C)[C@@H](CN(C)C(=O)C2CCC2)Oc2cc(-c3ccncc3)ccc2S1(=O)=O	·	1.0
C[C@H](CO)N1C[C@H](C)[C@H](CN(C)S(C)(=O)=O)Oc2ccc(NC(=O)Cc3ccccc3)cc2CC1=O	·	0.0
Cc1cc(-c2ccc(N=Nc3cc(S(=O)(=O)O)c4ccccc4c3N)c(C)c2)ccc1N=Nc1cc(S(=O)(=O)O)c2ccccc2c1N	42.6*	·
CCCN1[C@H](C(=O)N[C@@H](C)c2ccccc2)[C@@H](CO)[C@@H]2Cn3c(cccc3=O)[C@@H]21	·	38.3*
CC=Cc1ccc2n(c1=O)C[C@H]1[C@H](CO)[C@@H](C(=O)NCC3CC3)N(C(=O)C3CCOCC3)[C@@H]21 (mixture of isomers)	·	1.0
C[C@H]1CN([C@@H](C)CO)C(=O)c2cc(C#CCc3ccccc3)cnc2O[C@@H]1CN(C)Cc1ccc(C(=O)O)cc1	35.3*	4.2
C[C@@H]1CN([C@@H](C)CO)C(=O)c2cc(C#CCc3ccccc3)cnc2O[C@@H]1CN(C)Cc1ccc(C(=O)O)cc1	0.6	-2.4
COc1ccc(NC(=O)N(C)C[C@@H]2Oc3ccc(NC(=O)Nc4ccccc4)cc3CC(=O)N([C@@H](C)CO)C[C@H]2C)cc1	58.6*	24.6
Cc1ccccc1S(=O)(=O)NCC[C@H]1CC[C@H](NC(=O)C2CCCCC2)[C@H](CO)O1	88.3*	82.5*
COCC(=O)N(C)C[C@H]1Oc2ncc(C#CC3(O)CCCC3)cc2C(=O)N([C@@H](C)CO)C[C@H]1C	12.6	30.9*
CO[C@H]1CN(C)C(=O)c2ccc(NS(=O)(=O)c3cccc(Cl)c3)cc2OC[C@@H](C)NC[C@H]1C	72.2*	43.2*
CN(C)CC#Cc1ccc([C@@H]2[C@@H](CO)N3C(=O)CN(C(=O)Cc4cccnc4)C[C@H]23)cc1	·	1.6
CO[C@H]1CN(C)C(=O)c2ccc(NS(=O)(=O)c3cccc(Cl)c3)cc2OC[C@@H](C)NC[C@@H]1C	-0.1	-0.3
COCC(=O)N(C)C[C@@H]1Oc2ncc(C#CC3(O)CCCC3)cc2C(=O)N([C@H](C)CO)C[C@@H]1C	-0.4	3.0
COc1ccc(C#Cc2cnc3c(c2)C(=O)N([C@H](C)CO)C[C@@H](C)[C@H](CN(C)C)O3)cc1	-0.2	-1.5
COCC(=O)N(C)C[C@H]1Oc2ncc(C#Cc3cccnc3)cc2C(=O)N([C@@H](C)CO)C[C@@H]1C	0.9	6.9
O=C(C[C@@H]1CC[C@H]2[C@@H](COC[C@H](O)CN2C(=O)c2cnccn2)O1)NCc1ccc(F)cc1	·	0.7
CCOc1ccc(NC(=O)CSc2nnc3c4c5c(sc4nc(SC)n23)CCC5)cc1	0.3	·
COCC(=O)N(C)C[C@@H]1Oc2ncc(C#Cc3cccnc3)cc2C(=O)N([C@@H](C)CO)C[C@H]1C	11.4	37.4*
CO[C@@H]1CC[C@H]2CCOc3ccc(C#N)cc3C(=O)N(C)[C@H](C)C(=O)N(C)C[C@H]1O2	·	-0.7
COC(=O)/C=C/c1cc(O)ccc1O	88.8*	·
COc1ccc(C#Cc2cnc3c(c2)C(=O)N([C@H](C)CO)C[C@H](C)[C@H](CN(C)C)O3)cc1OC	-1.0	28.9*
COc1ccc(C#Cc2cnc3c(c2)C(=O)N([C@H](C)CO)C[C@@H](C)[C@@H](CN(C)C)O3)cc1	0.0	-0.6
SMILES	IDH1 mut inh	KDM4C inh
O=C(N[C@H]1CC[C@H](CCNS(=O)(=O)Cc2ccccc2)O[C@H]1CO)c1ccc2c(c1)OCO2	5.3	35.3*
Cc1noc(C)c1S(=O)(=O)N(C)C[C@H]1Oc2ccc(NS(=O)(=O)c3ccccc3)cc2CC(=O)N([C@@H](C)CO)C[C@@H]1C	-1.2	0.5
Cc1noc(C)c1S(=O)(=O)N(C)C[C@H]1Oc2ccc(NS(=O)(=O)c3ccccc3)cc2CC(=O)N([C@H](C)CO)C[C@@H]1C	21.3	45.1*
COc1ccc(S(=O)(=O)N(C)C[C@H]2Oc3ccc(NC(=O)Nc4cccc5ccccc45)cc3CC(=O)N([C@H](C)CO)C[C@H]2C)cc1	1.7	-0.5
COc1ccc(NC(=O)Nc2ccc3c(c2)CC(=O)N([C@@H](C)CO)C[C@@H](C)[C@@H](CN(C)C(=O)Nc2ccccc2)O3)cc1	4.1	0.4
COc1ccc(C#Cc2cnc3c(c2)C(=O)N([C@@H](C)CO)C[C@H](C)[C@H](CN(C)C)O3)cc1	-0.5	28.2*
COc1ccc(CNC(=O)C[C@@H]2C=C[C@@H](NS(=O)(=O)c3cccc(OC)c3)[C@H](CO)O2)cc1	-0.3	-0.3
Cc1cc(N)n(-c2ccc(Oc3ccccc3)cc2S(=O)(=O)O)n1	-0.6	·
CCCN1[C@@H]2c3cccc(=O)n3C[C@@H]2[C@@H](CO)[C@@H]1C(=O)N[C@@H](C)c1ccccc1	·	18.6
O=C(N[C@@H]1CC[C@@H](CCNS(=O)(=O)Cc2ccccc2)O[C@@H]1CO)c1ccc2c(c1)OCO2	0.4	-1.1
COc1ccccc1S(=O)(=O)N[C@H]1CC[C@H](CCNC(=O)C2CCCCC2)O[C@@H]1CO	-0.1	-0.2
Cc1noc(C)c1S(=O)(=O)N(C)C[C@H]1Oc2ccc(NC(=O)C3CCCCC3)cc2CC(=O)N([C@H](C)CO)C[C@@H]1C	-0.6	-1.2
COCC(=O)Nc1ccc2c(c1)C(=O)N(C)C[C@H](OC)[C@H](C)CN(CCC(F)(F)F)[C@H](C)CO2	-0.1	1.6
O=C(C[C@@H]1C[C@H]2c3cc(NC(=O)C4CCC4)ccc3O[C@H]2[C@H](CO)O1)NCc1cccc(F)c1	0.4	-0.5
C[C@H](CO)N1C[C@H](C)[C@@H](CN(C)C(=O)c2ccccc2F)Oc2ncc(C#Cc3ccncc3)cc2C1=O	0.5	-1.8
COc1ccccc1-c1cnc2c(c1)C(=O)N([C@H](C)CO)C[C@H](C)[C@@H](CN(C)C)O2	-0.6	2.8
COc1ccc(NC(=O)Nc2ccc3c(c2)CC(=O)N([C@H](C)CO)C[C@H](C)[C@@H](CN(C)C(=O)Nc2ccccc2)O3)cc1	-0.4	-2.8
COc1ccccc1-c1cnc2c(c1)C(=O)N([C@H](C)CO)C[C@@H](C)[C@H](CN(C)C)O2	16.5	32.7*
COc1ccc(NC(=O)N(C)C[C@H]2Oc3ccc(NC(=O)Nc4ccccc4)cc3CC(=O)N([C@H](C)CO)C[C@@H]2C)cc1	0.6	42.3*
Cc1ccccc1S(=O)(=O)NCC[C@H]1CC[C@@H](NC(=O)C2CCCCC2)[C@@H](CO)O1	0.3	-2.4
O=C(N[C@@H]1CC[C@@H](CCn2cc(-c3ccccc3F)nn2)O[C@H]1CO)c1ccc2c(c1)OCO2	0.1	-1.2
COc1cc(/C=C/C(=O)CC(=O)/C=C/c2ccc(O)c(OC)c2)ccc1O	-0.3	·
C[C@@H]1CN([C@H](C)CO)C(=O)c2cc(C#Cc3ccncc3)cnc2O[C@@H]1CN(C)C(=O)c1ccccc1F	36.2*	3.9
COc1ccccc1S(=O)(=O)N[C@H]1CC[C@H](CCNC(=O)C2CCCC2)O[C@H]1CO	?	50.1*
O=C(COc1ccc(Br)cc1C(=O)Nc1ccc(Cl)cc1)NC1CC1	-0.8	·
